Blank lines part the entries; values can stand above or below the compound they belong to.
Columns and labels:
HCT116 cells = experiment: Cell viability of HCT116 cells by flow cytometry; type: cell-based, human; settings: HCT116, 40μM, 48 hours
Method in brief: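 Human colon cancer HCT116 cells were exposed to the test compound at 10 and 40 μM. A reference class I HDAC inhibitor was run alongside. Viability was scored by flow cytometry after 48 h of treatment.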

[1] = molecular target: LSD1-CoREST-HDAC1 complex (Homo sapiens, UniProt Q13547); experiment: AMC-fluorescence histone deacetylase inhibition assay with purified complex; type: biochemical; settings: compared with CI-994, Fig 3A
[2] = tested on: Histone 3 Lysine 56 acetylation (H3K56Ac); experiment: H3K56 acetylation by quantitative western blotting in ES cells; type: cell-based; settings: E14 mouse ES cells, 24h; CI-994 = 40μM, Panobinostat = 30 nM

Sequence of LSD1-CoREST-HDAC1 complex (Q13547 whole entry, other chains not shown): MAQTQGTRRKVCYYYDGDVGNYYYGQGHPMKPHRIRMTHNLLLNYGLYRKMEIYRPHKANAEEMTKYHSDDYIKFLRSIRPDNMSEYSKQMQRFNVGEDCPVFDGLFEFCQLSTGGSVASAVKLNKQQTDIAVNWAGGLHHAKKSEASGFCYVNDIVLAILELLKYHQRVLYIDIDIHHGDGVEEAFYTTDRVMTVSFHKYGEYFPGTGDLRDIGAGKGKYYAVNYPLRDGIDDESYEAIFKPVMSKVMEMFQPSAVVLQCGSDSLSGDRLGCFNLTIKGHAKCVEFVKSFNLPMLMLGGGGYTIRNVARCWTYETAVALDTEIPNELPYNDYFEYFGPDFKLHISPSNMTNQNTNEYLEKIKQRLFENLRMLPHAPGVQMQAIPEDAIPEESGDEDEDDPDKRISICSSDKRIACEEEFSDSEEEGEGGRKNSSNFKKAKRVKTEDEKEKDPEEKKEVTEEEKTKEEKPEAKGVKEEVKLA
Sequence of LSD1-CoREST-HDAC1 complex (Q9UKL0 86-485 partner limits assumed, other chains not shown): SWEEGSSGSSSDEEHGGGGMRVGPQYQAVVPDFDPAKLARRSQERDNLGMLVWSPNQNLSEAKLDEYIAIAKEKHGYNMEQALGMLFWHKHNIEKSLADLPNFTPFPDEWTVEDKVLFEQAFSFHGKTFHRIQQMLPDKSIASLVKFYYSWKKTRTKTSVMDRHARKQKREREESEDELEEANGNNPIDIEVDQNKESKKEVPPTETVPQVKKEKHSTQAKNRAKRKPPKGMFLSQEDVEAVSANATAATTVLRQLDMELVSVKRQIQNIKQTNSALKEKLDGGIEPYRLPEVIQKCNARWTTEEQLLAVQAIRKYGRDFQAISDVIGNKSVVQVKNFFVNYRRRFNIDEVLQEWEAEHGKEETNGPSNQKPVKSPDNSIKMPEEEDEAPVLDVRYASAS

SMILES: CC(=O)Nc1ccc(C(=O)Nc2ccccc2N)cc1 [CI-994]
Cell death (HCT116 cells): 73%

HDAC inhibition of the LSD1-CoREST-HDAC1 complex (in words) [1]: no HDAC inhibition
SMILES: CC(=O)Nc1ccc(C(=O)Nc2ccccc2NC(=O)OC(C)(C)C)cc1 [Compound 5]

SMILES: Cc1[nH]c2ccccc2c1CCNCc1ccc(/C=C/C(=O)NO)cc1 [Panobinostat]
H3K56 acetylation increase, fold compared to non-treated cells [2]: 15-20 fold

From paper PMC7610821 (Chemical communications (Cambridge, England), 2020)
